MPTP block: permeability transition pore inhibition; isolated mouse mitochondria, Ca2+ swelling absorbance, 30 min; inhibition, % at 10 µM; 1.4% of 360,000 active; AID 602449;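 active = inhibition of 50% or more, scaled per plate between neutral and stimulator controls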;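 note: 0% = DMSO wells given calcium and 100% = 1 mM EGTA wells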
SENP1 FRET inh: SENP1 (human) catalytic domain inhibition | Q9P0U3 | recombinant SENP1 catalytic domain, CyPet-SUMO1-YPet FRET cleavage | inhibition, % at 10 µM | 0.21% of 360,000 active | AID 624204;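 active = inhibition at least 30% at 10 µM, raw YFP signal under a set limit, fluorescence ratio 0.5 to 1.5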;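 note: 0% = enzyme with DMSO and 100% = no enzyme wells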
Target sequence (Q9P0U3 419-644 limits assumed): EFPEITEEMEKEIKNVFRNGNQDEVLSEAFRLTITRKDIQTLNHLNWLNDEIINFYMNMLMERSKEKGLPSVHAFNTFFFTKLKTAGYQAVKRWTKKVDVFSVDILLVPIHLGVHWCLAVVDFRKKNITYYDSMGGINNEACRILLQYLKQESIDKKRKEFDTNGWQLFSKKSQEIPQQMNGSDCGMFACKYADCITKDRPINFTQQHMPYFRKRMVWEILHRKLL
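Material – human SENP1 catalytic domain · Input – SENP1 enzyme, 20 pM final · Compound dosing – single concentration of 10 µM compound, 0.5% DMSO final · Timing – enzyme reaction for 50 min at room temperature, dark · Measured by – FRET fluorescence in CFP and YFP emission channels · Control set – no-enzyme wells low, DMSO-plus-enzyme wells high control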
GRIN3A LBD mod: modulates the human NR3A ligand-binding domain; Tm shift relative to glycine control, % at 25 µM; AID 1259313; 2.5% of 340,000 active; NR3A LBD differential scanning fluorimetry, Tm shift; 0% = protein alone, 100% = glycine-bound protein;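 active = melting temperature shift of at least 10% of the positive control shift, at one fixed dose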
EBI2 block: antagonists of human EBI2 receptor. inhibition, % at 5 µM. P32249. AID 651636. EBI2 beta-arrestin recruitment, luminescence, 7a,25-OHC stimulated. 0.81% of 360,000 active; in the data active = inhibition above about 38%;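 note: enzyme fragment complementation signal reports receptor beta-arrestin coupling in cells; 0% = agonist plus DMSO wells and 100% = wells without agonist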
Target sequence (P32249 whole entry, looked up, the tested form may be a part): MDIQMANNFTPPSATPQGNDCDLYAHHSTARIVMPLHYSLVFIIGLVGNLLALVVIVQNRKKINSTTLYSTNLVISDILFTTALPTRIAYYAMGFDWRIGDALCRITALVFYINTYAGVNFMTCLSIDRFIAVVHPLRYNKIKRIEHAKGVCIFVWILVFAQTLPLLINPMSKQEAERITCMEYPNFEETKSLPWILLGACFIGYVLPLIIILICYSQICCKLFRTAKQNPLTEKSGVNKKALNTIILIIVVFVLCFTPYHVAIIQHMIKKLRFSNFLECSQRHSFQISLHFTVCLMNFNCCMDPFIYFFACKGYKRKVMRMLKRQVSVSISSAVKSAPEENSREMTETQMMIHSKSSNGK
Starred values were filed as active, the others as inactive. Shown are actives, neighbours in structure and some others; about 4.4% of the full set was active somewhere.

Cn1c(CNC(=O)c2ccccc2F)nnc1SCCOc1ccccc1 was read as MPTP block -2.2, SENP1 FRET inh -1.1, GRIN3A LBD mod 0.1 and EBI2 block -5.4.
Screening Cc1[nH]c2ccccc2c1/C=N/NC(=O)c1cccc(S(=O)(=O)Nc2ccccc2Cl)c1 returned MPTP block 0.3, SENP1 FRET inh 24.3, GRIN3A LBD mod 23.9* and EBI2 block -3.8.
`Cn1cccc1-c1cc(C(=O)N/N=C/c2ccc(F)cc2)[nH]n1` gave MPTP block -1.1, SENP1 FRET inh 1.7, GRIN3A LBD mod 8.8 and EBI2 block -9.2.
For C=CCn1c(N)c(C(=O)NCc2ccco2)sc1=S the results were MPTP block 0.0, SENP1 FRET inh -0.5, GRIN3A LBD mod 1.0 and EBI2 block -6.8.
O=C(CSc1ccc(-c2nc3ccccc3[nH]2)cn1)Nc1ccc2c(c1)OCCO2 was read as MPTP block 1.3, SENP1 FRET inh 0.4, GRIN3A LBD mod 28.7* and EBI2 block 10.8.
COc1ccc(/C=C2\Cc3ccccc3C2=O)cc1OC was read as MPTP block 0.2, SENP1 FRET inh -25.1, GRIN3A LBD mod 13.3* and EBI2 block 5.0.
For Cc1cc(C)n(CCc2nc(-c3cccs3)cs2)n1 the results were MPTP block 1.4, SENP1 FRET inh 0.5, GRIN3A LBD mod -0.1 and EBI2 block 11.3.
`Cc1cc2nc(-c3ccc(SCC(=O)Nc4ccc5c(c4)OCCO5)nc3)[nH]c2cc1C` gave MPTP block 0.8, SENP1 FRET inh -7.4, GRIN3A LBD mod 15.3* and EBI2 block 40.0.
Screening CCCCCCc1ccc(-c2ncc(N)cn2)cc1 returned MPTP block 6.6, SENP1 FRET inh -1.0, GRIN3A LBD mod 10.7* and EBI2 block 15.5.
Cc1nn(-c2ccccc2)c(Cl)c1/C=N/NC(=O)c1ccccc1F was read as MPTP block 2.0, SENP1 FRET inh -1.7, GRIN3A LBD mod 0.6 and EBI2 block -6.4.
For COC(=O)c1ccc(NCc2c(O)ccc(O)c2Br)cc1Cl the results were MPTP block 1.2, SENP1 FRET inh 1.9, GRIN3A LBD mod 32.2* and EBI2 block 1.2.
CC[C@@H]1C(c2ccc(F)cc2)=NN(c2ccc(Br)cc2)[C@H]1C(=O)N1CCOC1=O was read as MPTP block -2.7, SENP1 FRET inh -15.2, GRIN3A LBD mod 18.9* and EBI2 block 0.3.
`N/C(=N\S(=O)(=O)c1cc(C(F)(F)F)cc(C(F)(F)F)c1)c1ccncc1` gave MPTP block 3.3, SENP1 FRET inh -2.7, GRIN3A LBD mod 14.5* and EBI2 block -5.1.
For FC(F)(F)c1cc(CCN2C(=S)NC[C@@H]2Cc2ccccc2)cc(C(F)(F)F)c1 the results were MPTP block 1.4, SENP1 FRET inh -0.3, GRIN3A LBD mod 13.2* and EBI2 block -7.7.
Screening O=C(CSc1ccc(Cl)cc1)OCc1nnc(-c2ccccc2)o1 returned MPTP block 0.9, SENP1 FRET inh 5.8, GRIN3A LBD mod 18.7* and EBI2 block 3.4.
COc1ccc2cc(C#N)c(SCC(=O)N3CCCC3)nc2c1 was read as MPTP block -0.2, SENP1 FRET inh -26.9, GRIN3A LBD mod -0.3 and EBI2 block -0.1.
COc1cc(C(=O)N/N=C/c2ccc(OC(=O)c3cccc(C)c3)cc2)ccc1O was read as MPTP block -0.7, SENP1 FRET inh -0.2, GRIN3A LBD mod 22.2* and EBI2 block 2.2.
O=C(C[C@H]1C/C=C\CC[C@H](Cc2ccc(F)cc2)C(=O)O[C@H](c2ccccc2)CNC1=O)N[C@H](CO)Cc1ccccc1 was read as MPTP block -1.2, SENP1 FRET inh 1.8, GRIN3A LBD mod -5.5 and EBI2 block -5.5.
Screening CCOc1cccc(C2/C(=C(/O)c3ccc4c(c3)CC(C)O4)C(=O)C(=O)N2Cc2cccnc2)c1 (stereo unspecified) returned MPTP block -0.4, SENP1 FRET inh 0.1, GRIN3A LBD mod -1.1 and EBI2 block -10.4.
For COc1ccc(NC(=O)c2ccco2)cc1NC(=O)c1ccccc1F the results were MPTP block -1.2, SENP1 FRET inh 0.5, GRIN3A LBD mod -0.9 and EBI2 block -3.9.
For N#Cc1c(NC(=O)CN2C(=O)c3ccccc3C2=O)oc(-c2ccccc2)c1-c1ccccc1 the results were MPTP block -1.4, SENP1 FRET inh 1.9, GRIN3A LBD mod 17.0* and EBI2 block -4.0.
For CC(C)(C)CC(=O)Nc1ccc(S(=O)(=O)N2CCCC2)cc1 the results were MPTP block 0.5, SENP1 FRET inh 0.0, GRIN3A LBD mod 1.3 and EBI2 block -5.1.
Screening COc1ccc(-c2csc3ncnc(N4CCN(c5ccccc5)CC4)c23)cc1 returned MPTP block 0.6, SENP1 FRET inh -0.3, GRIN3A LBD mod -5.3 and EBI2 block 6.5.
For CC1CCN(C(=O)COC(=O)c2cccc(S(=O)(=O)N(C)c3ccccc3)c2)CC1 the results were MPTP block 1.1, SENP1 FRET inh 1.0, GRIN3A LBD mod 1.1 and EBI2 block -8.5.
Screening c1ccc(C[C@H]2CNCCN2CCc2cccc3ccccc23)cc1 returned MPTP block 42.1, SENP1 FRET inh -9.3, GRIN3A LBD mod 0.3 and EBI2 block -1.6.
OC(c1ccccc1)c1nc(/C=C/c2ccccc2)cs1 (stereo unspecified) was read as MPTP block -0.4, SENP1 FRET inh 0.0 and EBI2 block 5.2.
Nc1c2c(nc3sc4c(c13)CCCC4)-c1ccccc1CC2 was read as MPTP block 9.1, SENP1 FRET inh -11.1, GRIN3A LBD mod 22.5* and EBI2 block 11.0.
For CCc1noc(C)c1C(=O)NC1CCCc2c1cnn2-c1ccc(C(C)(C)C)cc1 (stereo unspecified) the results were MPTP block 3.4, SENP1 FRET inh -2.1, GRIN3A LBD mod 1.8 and EBI2 block 4.3.
`COc1ccccc1NS(=O)(=O)c1ccc(N/N=C/C=C/c2ccccc2[N+](=O)[O-])c([N+](=O)[O-])c1` gave MPTP block 2.1, SENP1 FRET inh 5.4, GRIN3A LBD mod -6.4 and EBI2 block -10.2.
Cc1ccc(S(=O)(=O)Nc2cccc3cccnc23)cc1 was read as MPTP block -0.7, SENP1 FRET inh -1.0, GRIN3A LBD mod 0.0 and EBI2 block 29.7.
`CC(C)(C)c1ccc2c(c1)C(=O)c1ccccc1C2=O` gave MPTP block 4.6, SENP1 FRET inh 2.9, GRIN3A LBD mod 24.4* and EBI2 block 1.0.
For Nc1cccc(CP(=O)(c2ccccc2)c2ccccc2)c1 the results were MPTP block -1.8, SENP1 FRET inh 1.2, GRIN3A LBD mod 2.4 and EBI2 block -9.1.
`CCN(CC)S(=O)(=O)c1ccc(C)c(NC(=O)CSc2nnnn2C)c1` gave MPTP block 0.2, SENP1 FRET inh 0.4, GRIN3A LBD mod 1.7 and EBI2 block 5.7.
Screening CCOc1ccccc1N(CC(=O)NCc1ccccc1)C(=O)CCC(=O)Nc1cc(C)ccn1 returned MPTP block 0.5, SENP1 FRET inh 1.7, GRIN3A LBD mod 0.8 and EBI2 block 4.9.
`Nc1ccc(C(=O)OCC(=O)Nc2ccc([N+](=O)[O-])cc2C(F)(F)F)cc1` gave MPTP block 1.9, SENP1 FRET inh 1.1, GRIN3A LBD mod -5.2 and EBI2 block -9.6.

Compound activity deposited in PubChem by Sanford-Burnham Center for Chemical Genomics.
